Active and inactive are the calls of the source. The calls are words filed in the database; no cut-off is given here.

Test [1] deals with Cannabinoid receptor 2 (Homo sapiens) (UniProt P34972). The test can be described thus: Displacement of [3H]CP55940 from human CB2 receptor expressed in CHOK1 cell membranes at 10 uM by liquid scintillation spectrometry analysis. The conditions noted are these: CHO-K1. In a few lines:
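[3H]CP55940 displacement at human CB1 or CB2 receptors, single test concentration 10 μM. Result expressed as % radioligand displacement ± SD (N = 2, n = 2).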
A general note: Loss of bound radioactivity is the signal in a displacement assay; it reports binding, not function.

For test [2], the target named is N-acyl-phosphatidylethanolamine-hydrolyzing phospholipase D (Homo sapiens) (UniProt Q6IQ20). The test can be described thus: Inhibition of full length human NAPE-PLD expressed in HEK293T cells assessed as enzyme remaining activity at 10 uM using PED6 as substrate preincubated for 30 mins followed by substrate addition and measured for 1 hr at 2 mins relative to control. The conditions noted are these: HEK-293T. It counts as cell-based.
Sequence of N-acyl-phosphatidylethanolamine-hydrolyzing phospholipase D (Homo sapiens) (Q6IQ20 whole entry, looked up): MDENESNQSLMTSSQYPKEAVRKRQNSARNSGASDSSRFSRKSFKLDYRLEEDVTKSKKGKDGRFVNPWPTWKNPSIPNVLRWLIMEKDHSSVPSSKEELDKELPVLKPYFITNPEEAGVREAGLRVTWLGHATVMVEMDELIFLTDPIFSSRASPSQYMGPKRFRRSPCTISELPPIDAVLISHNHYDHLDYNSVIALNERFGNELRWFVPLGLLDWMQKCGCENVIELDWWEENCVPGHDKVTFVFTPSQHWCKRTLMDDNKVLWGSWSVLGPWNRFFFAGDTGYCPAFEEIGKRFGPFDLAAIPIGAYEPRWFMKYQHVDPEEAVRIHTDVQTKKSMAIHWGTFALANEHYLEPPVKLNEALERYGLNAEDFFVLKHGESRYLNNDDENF

The target in test [3] is Cytosolic phospholipase A2 epsilon (Homo sapiens) (UniProt Q3MJ16). The test can be described thus: Inhibition of full length human PLA2G4E assessed as enzyme remaining activity at 10 uM using FP-TAMRA as substrate preincubated for 30 mins followed by substrate addition and measured after 5 mins by SDS-PAGE based ABPP analysis relative to control. A digest of the protocol: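 hPLA2G4E-overexpressing membrane lysate (1 μg/μL) preincubated with 10 μM inhibitor for 30 min at rt. FP-TAMRA 50 nM added for 5 min at rt. Resolved on 8% SDS-PAGE, fluorescence normalized to Coomassie. Reported as % remaining activity ± SD, n = 3.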
Sequence of Cytosolic phospholipase A2 epsilon (Homo sapiens) (Q3MJ16 whole entry): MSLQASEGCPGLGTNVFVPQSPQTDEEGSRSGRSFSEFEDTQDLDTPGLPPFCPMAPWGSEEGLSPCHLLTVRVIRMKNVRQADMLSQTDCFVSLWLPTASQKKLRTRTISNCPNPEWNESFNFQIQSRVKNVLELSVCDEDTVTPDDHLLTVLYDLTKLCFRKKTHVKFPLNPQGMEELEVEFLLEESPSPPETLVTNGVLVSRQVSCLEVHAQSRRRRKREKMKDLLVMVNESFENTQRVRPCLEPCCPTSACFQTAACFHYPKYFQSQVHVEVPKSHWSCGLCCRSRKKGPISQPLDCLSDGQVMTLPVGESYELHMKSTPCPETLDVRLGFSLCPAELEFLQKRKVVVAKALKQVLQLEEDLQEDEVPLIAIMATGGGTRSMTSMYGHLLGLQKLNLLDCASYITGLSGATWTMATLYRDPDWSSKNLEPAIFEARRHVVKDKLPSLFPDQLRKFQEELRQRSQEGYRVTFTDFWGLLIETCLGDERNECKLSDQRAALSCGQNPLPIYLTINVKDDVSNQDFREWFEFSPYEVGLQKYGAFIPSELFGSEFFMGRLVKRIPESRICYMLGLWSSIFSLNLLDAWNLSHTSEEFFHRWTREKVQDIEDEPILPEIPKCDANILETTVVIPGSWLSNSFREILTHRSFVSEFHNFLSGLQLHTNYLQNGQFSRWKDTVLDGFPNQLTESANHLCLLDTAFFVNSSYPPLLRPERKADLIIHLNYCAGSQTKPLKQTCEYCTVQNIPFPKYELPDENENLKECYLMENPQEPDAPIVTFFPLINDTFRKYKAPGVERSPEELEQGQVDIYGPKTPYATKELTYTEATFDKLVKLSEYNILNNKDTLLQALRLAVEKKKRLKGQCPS

Test [4] deals with Fatty-acid amide hydrolase 1 (Mus musculus) (UniProt O08914). The test can be described thus: Inhibition of mouse brain membrane FAAH assessed as enzyme remaining activity at 10 uM preincubated for 30 mins followed by MB064 or FP-TAMRA addition and measured after 15 mins by SDS-PAGE based ABPP analysis relative to control. It counts as cell membranes. A digest of the protocol:
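Mouse brain membrane proteome (2 μg/μL) preincubated with 10 μM inhibitor for 30 min at rt. Then MB064 250 nM or FP-TAMRA 500 nM for 15 min at rt. Resolved on 10% SDS-PAGE, fluorescence normalized to Coomassie. Reported as % remaining activity ± SD, n = 3.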

Test [5] addresses T1, Phospholipase A and acyltransferase 2 (Homo sapiens) (UniProt Q9NWW9).
T1 sequence (whole entry): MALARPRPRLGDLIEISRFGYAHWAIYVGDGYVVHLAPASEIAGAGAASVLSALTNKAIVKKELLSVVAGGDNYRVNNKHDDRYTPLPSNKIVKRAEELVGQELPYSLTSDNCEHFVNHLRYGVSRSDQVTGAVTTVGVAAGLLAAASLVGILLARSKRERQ
The test can be described thus: Inhibition of full-length C-terminal FLAG-tagged human PLAAT2 expressed in human U2OS cells assessed as reduction in anandamide level at 10 uM incubated for 4 hrs by LC-MS/MS analysis relative to control. The test is classed as cell-based. In a few lines: (§1)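 U2OS cells transfected with PLAAT2, PLAAT5 or empty vector (PEI, 1:5 plasmid/PEI). At 24 h, switched to serum-free medium with 10 μM compound (0.1% DMSO) or DMSO for 4 h at 37 °C. Pellets extracted with MTBE against deuterated internal standards. NAEs, 2-AG and free fatty acids quantified by LC–MS/MS, normalized to live cell count. Four biological replicates; one-way ANOVA.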

Test [6] has as its target T1, Phospholipase A and acyltransferase 2 (Homo sapiens). The test can be described thus: Inhibition of full-length C-terminal FLAG-tagged human PLAAT2 expressed in human U2OS cells assessed as reduction in absolute N-palmitoylethanolamine level at 10 uM incubated for 4 hrs by LC-MS/MS analysis. The test is classed as cell-based. A digest of the protocol:
as §1

Test [7] shares this target. The test is described as follows: Inhibition of full-length C-terminal FLAG-tagged human PLAAT2 expressed in human U2OS cells assessed as reduction in absolute N-stearoylethanolamine level at 10 uM incubated for 4 hrs by LC-MS/MS analysis. It counts as cell-based. A digest of the protocol: as §1
In test [8] the target is T2, Phospholipase A and acyltransferase 5 (Homo sapiens) (UniProt Q96KN8).
T2 sequence (whole entry): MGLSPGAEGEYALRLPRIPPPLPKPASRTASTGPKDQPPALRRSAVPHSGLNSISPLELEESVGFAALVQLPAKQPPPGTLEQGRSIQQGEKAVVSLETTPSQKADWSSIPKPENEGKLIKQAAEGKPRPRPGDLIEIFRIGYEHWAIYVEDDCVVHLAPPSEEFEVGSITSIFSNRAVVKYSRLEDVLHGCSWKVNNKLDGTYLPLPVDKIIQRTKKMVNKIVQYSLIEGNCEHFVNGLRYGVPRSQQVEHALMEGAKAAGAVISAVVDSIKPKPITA
The test can be described thus: Inhibition of full-length C-terminal FLAG-tagged human PLAAT5 expressed in human U2OS cells assessed as reduction in absolute N-oleoylethanolamine level at 10 uM incubated for 4 hrs by LC-MS/MS analysis. The test is classed as cell-based. A digest of the protocol:
as §1

For test [9], the target named is T2, Phospholipase A and acyltransferase 5 (Homo sapiens). The test can be described thus: Inhibition of full-length C-terminal FLAG-tagged human PLAAT5 expressed in human U2OS cells assessed as reduction in absolute N-linoleoylethanolamine level at 10 uM incubated for 4 hrs by LC-MS/MS analysis. It counts as cell-based. In a few lines:
as §1

In test [10] the target is T1, Phospholipase A and acyltransferase 2 (Homo sapiens). The test is described as follows: Inhibition of full-length C-terminal FLAG-tagged human PLAAT2 expressed in human U2OS cells assessed as reduction in absolute N-eicosapentaenoylethanolamine level at 10 uM incubated for 4 hrs by LC-MS/MS analysis. It counts as cell-based. A digest of the protocol:
as §1

Test [11] deals with U2OS. The test can be described thus: Downregulation of N-palmitoylethanolamine level in human U2OS cells at 10 uM after 4 hrs by LC-MS/MS analysis. The test is classed as functional, cell-based. In a few lines:
as §1

Test [12] deals with U2OS. The test can be described thus: Downregulation of N-stearoylethanolamine level in human U2OS cells at 10 uM after 4 hrs by LC-MS/MS analysis. The test is classed as functional, cell-based. In a few lines: as §1
Test [13] has as its system U2OS. The test is described as follows: Inhibition of serine hydrolase in human U2OS cytosolic fraction at 10 uM preincubated for 30 mins followed by MB064 addition and measured after 15 mins by SDS-PAGE based competitive ABPP analysis. A digest of the protocol:
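U2OS cytosol or membrane lysate at 2.5 μg/μL, pretreated with inhibitor or DMSO vehicle for 30 min at rt. Probe then added for 15 min at rt: MB064 at 2 μM or FP-TAMRA at 500 nM. Samples denatured in Laemmli buffer and resolved by SDS-PAGE. In-gel fluorescence scanned at Cy3/Cy5 settings and normalized to Coomassie staining.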

The target of test [14] is Cytosolic phospholipase A2 (Homo sapiens) (UniProt P47712). The test is described as follows: Inhibition of human PLA2G4A expressed in HEK293T cell lysates at 50 uM preincubated for 30 mins followed by FP-TAMRA addition and measured after 20 mins by SDS-PAGE based competitive ABPP analysis. It counts as cell-free. Particulars: HEK-293T.
Sequence of Cytosolic phospholipase A2 (Homo sapiens) (P47712 whole entry): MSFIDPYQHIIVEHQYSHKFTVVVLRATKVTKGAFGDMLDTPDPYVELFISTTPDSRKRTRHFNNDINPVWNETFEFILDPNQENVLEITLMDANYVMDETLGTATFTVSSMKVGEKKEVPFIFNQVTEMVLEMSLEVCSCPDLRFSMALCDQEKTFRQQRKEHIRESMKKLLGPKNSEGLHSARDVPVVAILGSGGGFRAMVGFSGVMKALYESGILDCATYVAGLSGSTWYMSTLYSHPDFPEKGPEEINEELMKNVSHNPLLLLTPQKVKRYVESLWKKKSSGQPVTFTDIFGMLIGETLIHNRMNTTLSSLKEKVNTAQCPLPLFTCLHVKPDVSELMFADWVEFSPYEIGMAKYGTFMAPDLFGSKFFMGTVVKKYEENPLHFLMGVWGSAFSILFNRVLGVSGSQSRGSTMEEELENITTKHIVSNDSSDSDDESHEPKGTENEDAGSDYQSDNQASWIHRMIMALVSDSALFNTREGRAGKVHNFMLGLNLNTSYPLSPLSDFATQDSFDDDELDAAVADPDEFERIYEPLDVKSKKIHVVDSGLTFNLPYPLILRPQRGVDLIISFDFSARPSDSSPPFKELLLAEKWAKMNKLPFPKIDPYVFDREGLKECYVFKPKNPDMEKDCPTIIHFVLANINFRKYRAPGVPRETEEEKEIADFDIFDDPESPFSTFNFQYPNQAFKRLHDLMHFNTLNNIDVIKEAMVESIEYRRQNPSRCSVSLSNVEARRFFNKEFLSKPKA
Test [15] has as its target Cytosolic phospholipase A2 gamma (Homo sapiens) (UniProt Q9UP65). The test can be described thus: Inhibition of human PLA2G4C expressed in HEK293T cell lysates at 10 uM preincubated for 30 mins followed by FP-TAMRA addition and measured after 20 mins by SDS-PAGE based competitive ABPP analysis. It counts as cell-free. The conditions noted are these: HEK-293T. A digest of the protocol: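 hPLA2G4B, C or D-overexpressing membrane lysate (1 μg/μL) preincubated with inhibitor for 30 min at rt. FP-TAMRA 500 nM added for 20 min at rt. In-gel fluorescence after SDS-PAGE, normalized to Coomassie.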

Test [16] deals with Monoglyceride lipase (Homo sapiens) (UniProt Q99685). The test is described as follows: Inhibition of human MAGL expressed in HEK293 cells assessed as enzyme remaining activity at 10 uM measured by natural substrate-based fluorescence assay relative to control.
Sequence of Monoglyceride lipase (Homo sapiens) (Q99685 whole entry): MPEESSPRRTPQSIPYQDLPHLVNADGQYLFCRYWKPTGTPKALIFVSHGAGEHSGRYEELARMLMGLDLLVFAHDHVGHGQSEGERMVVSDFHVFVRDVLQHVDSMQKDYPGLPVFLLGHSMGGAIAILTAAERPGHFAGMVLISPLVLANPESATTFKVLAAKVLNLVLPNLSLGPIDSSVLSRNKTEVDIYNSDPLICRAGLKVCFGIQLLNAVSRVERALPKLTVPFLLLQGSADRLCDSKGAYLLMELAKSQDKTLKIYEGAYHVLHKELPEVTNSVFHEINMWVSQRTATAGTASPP

Sequence of Cannabinoid receptor 2 (Homo sapiens) (P34972 whole entry): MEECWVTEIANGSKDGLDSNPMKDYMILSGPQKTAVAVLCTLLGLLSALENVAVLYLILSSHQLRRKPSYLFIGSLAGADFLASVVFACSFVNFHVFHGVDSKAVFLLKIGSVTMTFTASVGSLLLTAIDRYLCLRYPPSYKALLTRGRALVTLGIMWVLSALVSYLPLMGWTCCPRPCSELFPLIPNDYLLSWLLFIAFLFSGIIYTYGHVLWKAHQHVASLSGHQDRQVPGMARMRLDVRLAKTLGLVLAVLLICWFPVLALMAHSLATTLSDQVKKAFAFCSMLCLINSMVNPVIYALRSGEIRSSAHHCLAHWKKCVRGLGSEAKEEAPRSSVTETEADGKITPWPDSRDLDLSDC
Sequence of Cytosolic phospholipase A2 gamma (Homo sapiens) (Q9UP65 whole entry): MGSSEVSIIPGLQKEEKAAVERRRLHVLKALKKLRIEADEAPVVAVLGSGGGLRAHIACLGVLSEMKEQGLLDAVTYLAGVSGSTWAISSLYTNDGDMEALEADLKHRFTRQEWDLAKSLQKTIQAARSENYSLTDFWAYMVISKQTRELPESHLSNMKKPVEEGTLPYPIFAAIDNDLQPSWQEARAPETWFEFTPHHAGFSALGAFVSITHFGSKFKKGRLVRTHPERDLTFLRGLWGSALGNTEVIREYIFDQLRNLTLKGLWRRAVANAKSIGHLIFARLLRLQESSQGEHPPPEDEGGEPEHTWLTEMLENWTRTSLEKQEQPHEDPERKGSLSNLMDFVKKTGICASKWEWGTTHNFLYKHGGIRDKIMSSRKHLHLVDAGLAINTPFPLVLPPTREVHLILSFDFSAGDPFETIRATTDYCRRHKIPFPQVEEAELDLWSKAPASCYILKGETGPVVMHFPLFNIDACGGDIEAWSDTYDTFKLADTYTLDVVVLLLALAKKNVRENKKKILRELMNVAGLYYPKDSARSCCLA
Sequence of Fatty-acid amide hydrolase 1 (Mus musculus) (O08914 whole entry): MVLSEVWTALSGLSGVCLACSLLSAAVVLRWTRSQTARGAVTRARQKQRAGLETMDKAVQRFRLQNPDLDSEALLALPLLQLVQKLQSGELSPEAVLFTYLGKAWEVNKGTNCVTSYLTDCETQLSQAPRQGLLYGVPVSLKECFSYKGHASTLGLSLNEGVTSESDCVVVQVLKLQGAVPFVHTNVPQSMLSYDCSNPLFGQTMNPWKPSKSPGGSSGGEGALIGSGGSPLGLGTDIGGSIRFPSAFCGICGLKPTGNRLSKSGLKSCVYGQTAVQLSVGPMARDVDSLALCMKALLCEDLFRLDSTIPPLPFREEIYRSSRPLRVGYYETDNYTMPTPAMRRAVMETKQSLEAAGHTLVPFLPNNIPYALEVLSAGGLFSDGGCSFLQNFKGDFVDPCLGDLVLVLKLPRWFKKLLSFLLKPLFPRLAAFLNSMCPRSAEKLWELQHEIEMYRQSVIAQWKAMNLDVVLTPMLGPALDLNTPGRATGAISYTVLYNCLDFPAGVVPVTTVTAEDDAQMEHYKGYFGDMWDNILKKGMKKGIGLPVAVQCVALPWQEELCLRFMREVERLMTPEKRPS

Regarding `O=C(CCCc1ccccc1)C(=O)NCCc1ccc(Oc2ccccc2)cc1`, the Activity in test [1] worked out at 32%; in test [2], 92%; in test [3], 95%; in [4], 108%; in test [16], 105%. The fold change (FC) in test [5] is 2. Moreover, the inhibition result in [6], in test [7], in test [8], in test [9] and in test [10] was “Active” in each case. Moreover, the inhibition result (in the test with U2OS [11]; with U2OS [12]; in the test on U2OS [13]; in test [14]; in test [15]) was “inactive” each time.

(Values after ChEMBL document CHEMBL4622983, “Structure-Activity Relationship Studies of α-Ketoamides as Inhibitors of the Phospholipase A and Acyltransferase Enzyme Family” (J Med Chem, 2020).)
